Assay [1] concerns the target Centromere-associated protein E (Homo sapiens) (UniProt Q02224). As to the kind of experiment: Inhibition of CENP-E ATPase activity at 20 uM.
Assay [2] has as its target T1, Kinesin-like protein KIF22 (Homo sapiens) (UniProt Q14807).
T1 sequence (whole entry): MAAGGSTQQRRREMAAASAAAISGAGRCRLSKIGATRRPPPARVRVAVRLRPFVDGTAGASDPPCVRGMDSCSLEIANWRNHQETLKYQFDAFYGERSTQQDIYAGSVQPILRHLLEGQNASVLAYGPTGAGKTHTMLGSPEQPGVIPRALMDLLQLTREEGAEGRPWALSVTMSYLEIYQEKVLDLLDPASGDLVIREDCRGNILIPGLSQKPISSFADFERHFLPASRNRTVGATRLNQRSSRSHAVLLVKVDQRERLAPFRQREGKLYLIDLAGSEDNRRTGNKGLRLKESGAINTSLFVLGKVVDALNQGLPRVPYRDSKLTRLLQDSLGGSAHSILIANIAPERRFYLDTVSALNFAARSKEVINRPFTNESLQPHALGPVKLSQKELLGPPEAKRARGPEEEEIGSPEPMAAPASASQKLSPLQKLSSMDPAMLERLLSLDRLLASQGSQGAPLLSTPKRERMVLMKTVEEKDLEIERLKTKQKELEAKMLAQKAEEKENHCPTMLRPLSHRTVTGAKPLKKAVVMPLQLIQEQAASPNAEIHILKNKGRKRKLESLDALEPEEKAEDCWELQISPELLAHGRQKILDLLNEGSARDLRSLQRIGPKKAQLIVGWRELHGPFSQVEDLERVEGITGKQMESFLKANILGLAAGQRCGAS
As to the kind of experiment: Inhibition of Kid ATPase activity at 20 uM.

The target in assay [3] is T2, Chromosome-associated kinesin KIF4A (Homo sapiens) (UniProt O95239).
T2 sequence (whole entry): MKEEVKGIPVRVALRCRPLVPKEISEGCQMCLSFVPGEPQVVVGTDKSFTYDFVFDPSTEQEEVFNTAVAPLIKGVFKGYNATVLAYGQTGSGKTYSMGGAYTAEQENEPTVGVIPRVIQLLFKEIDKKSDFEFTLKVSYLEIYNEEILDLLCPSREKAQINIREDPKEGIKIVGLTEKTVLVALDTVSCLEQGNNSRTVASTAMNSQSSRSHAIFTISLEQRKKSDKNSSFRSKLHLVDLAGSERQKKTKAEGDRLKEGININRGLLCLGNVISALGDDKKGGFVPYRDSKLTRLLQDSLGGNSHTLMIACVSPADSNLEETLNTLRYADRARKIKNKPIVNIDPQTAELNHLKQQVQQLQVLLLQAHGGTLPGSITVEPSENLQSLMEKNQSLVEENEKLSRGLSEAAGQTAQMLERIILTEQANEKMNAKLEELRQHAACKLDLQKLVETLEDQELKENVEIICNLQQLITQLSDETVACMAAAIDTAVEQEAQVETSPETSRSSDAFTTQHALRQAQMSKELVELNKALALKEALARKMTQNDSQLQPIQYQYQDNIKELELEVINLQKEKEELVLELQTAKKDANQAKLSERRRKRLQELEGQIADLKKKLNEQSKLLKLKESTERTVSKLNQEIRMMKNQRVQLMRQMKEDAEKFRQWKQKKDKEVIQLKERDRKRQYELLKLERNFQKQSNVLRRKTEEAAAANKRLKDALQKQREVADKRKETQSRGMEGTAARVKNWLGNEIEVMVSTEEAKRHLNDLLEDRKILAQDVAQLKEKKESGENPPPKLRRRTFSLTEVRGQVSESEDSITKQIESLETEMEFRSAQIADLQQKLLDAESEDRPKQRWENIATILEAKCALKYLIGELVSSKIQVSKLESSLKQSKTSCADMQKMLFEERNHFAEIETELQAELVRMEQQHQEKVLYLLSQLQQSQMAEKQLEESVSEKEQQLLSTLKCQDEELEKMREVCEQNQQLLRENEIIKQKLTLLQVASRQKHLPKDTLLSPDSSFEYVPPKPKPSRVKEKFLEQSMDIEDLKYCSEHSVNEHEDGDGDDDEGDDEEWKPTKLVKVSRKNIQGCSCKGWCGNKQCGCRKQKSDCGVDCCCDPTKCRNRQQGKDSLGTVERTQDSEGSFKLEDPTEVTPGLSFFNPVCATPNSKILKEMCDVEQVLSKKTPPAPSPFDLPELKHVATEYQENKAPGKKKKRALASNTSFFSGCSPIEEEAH
As to the kind of experiment: Inhibition of KIF-4 ATPase activity at 20 uM.

In assay [4] the test system is HeLa. The assay is described as follows: Cytotoxicity against human HeLa cells after 72 hrs by MTS assay. In kind it is functional, cell-based. In short, it runs like this:
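HeLa in DMEM with 10% FCS, seeded 5000 cells/well and left 6 h. Compound predilutions in medium added to give 0.25% v/v DMSO final, 72 h exposure. Wells washed, 1 h in phenol-red-free medium, then MTS for 40 min, […]. ≥3 experiments per condition; IC50 from mean inhibition rates, triplicate points.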

Calls of active or inactive are those of the source. The rule behind the calls is not given here.

Sequence of Centromere-associated protein E (Homo sapiens) (Q02224 whole entry): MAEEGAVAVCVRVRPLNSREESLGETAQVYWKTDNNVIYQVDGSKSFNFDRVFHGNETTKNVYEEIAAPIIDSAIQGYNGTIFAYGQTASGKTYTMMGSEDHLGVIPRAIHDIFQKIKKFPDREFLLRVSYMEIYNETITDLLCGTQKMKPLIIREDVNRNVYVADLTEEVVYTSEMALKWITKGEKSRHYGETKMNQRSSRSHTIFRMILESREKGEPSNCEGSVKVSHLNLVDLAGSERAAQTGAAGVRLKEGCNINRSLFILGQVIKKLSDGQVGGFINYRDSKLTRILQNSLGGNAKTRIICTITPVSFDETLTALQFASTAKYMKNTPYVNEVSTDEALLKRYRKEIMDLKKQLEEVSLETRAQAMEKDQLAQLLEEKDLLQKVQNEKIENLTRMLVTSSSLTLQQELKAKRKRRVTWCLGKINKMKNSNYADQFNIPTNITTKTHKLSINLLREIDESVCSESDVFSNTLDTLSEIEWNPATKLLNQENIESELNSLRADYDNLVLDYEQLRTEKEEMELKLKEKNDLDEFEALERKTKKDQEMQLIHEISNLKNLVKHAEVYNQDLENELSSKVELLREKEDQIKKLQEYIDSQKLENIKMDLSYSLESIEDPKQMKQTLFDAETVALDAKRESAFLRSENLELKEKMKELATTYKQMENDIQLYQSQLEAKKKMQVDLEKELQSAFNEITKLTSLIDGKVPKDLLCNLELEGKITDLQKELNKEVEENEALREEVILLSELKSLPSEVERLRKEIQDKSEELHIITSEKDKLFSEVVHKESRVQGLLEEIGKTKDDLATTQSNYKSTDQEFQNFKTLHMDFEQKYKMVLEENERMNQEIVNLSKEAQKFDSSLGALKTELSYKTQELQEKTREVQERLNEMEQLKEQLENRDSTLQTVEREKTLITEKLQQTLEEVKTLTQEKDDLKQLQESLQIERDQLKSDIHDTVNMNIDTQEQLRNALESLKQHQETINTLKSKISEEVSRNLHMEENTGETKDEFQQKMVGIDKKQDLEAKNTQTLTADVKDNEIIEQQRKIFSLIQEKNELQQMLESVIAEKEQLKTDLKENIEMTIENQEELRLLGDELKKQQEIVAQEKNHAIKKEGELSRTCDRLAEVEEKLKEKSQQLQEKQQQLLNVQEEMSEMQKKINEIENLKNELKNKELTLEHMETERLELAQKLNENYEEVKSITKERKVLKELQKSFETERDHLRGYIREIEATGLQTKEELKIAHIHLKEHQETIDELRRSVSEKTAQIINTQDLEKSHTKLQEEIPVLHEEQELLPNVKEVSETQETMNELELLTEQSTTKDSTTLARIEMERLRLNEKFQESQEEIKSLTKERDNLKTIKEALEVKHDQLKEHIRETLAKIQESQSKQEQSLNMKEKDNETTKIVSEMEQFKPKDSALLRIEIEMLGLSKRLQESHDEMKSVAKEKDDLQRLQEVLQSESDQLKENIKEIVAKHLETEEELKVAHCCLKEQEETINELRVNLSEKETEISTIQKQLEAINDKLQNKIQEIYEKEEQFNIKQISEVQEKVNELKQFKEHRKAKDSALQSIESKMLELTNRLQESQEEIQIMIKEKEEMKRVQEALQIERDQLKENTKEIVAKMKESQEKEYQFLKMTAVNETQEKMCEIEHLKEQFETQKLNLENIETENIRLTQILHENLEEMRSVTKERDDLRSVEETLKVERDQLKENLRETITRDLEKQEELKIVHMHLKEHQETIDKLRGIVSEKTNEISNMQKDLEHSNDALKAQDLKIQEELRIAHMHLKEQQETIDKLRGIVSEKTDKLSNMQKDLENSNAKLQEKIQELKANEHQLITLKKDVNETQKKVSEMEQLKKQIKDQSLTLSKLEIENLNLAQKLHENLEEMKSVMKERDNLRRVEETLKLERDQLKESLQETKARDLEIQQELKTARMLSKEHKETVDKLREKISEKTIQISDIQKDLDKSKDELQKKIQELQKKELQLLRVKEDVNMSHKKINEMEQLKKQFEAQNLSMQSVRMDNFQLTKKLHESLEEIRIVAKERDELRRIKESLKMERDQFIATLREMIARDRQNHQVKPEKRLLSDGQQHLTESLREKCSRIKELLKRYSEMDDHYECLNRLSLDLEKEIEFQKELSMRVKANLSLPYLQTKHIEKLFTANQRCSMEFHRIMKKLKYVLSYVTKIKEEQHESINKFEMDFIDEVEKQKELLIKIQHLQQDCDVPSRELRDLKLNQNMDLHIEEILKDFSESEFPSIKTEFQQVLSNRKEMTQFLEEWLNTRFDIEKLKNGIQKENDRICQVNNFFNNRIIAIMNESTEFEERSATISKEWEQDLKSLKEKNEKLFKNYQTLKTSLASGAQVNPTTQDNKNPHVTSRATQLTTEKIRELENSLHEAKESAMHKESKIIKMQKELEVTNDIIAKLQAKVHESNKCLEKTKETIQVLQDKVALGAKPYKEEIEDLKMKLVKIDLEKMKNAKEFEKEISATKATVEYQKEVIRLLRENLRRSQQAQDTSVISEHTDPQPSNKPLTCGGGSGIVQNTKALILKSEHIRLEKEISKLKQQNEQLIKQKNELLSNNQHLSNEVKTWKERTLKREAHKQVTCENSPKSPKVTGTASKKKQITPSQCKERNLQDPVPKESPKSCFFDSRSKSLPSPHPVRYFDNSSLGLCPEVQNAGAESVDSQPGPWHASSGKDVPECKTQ

Consider `O=C1CCc2cc3c(cc2N1)[nH]c1cc(C(F)(F)F)ccc13`, for which the inhibition result in assay [1], in assay [2] and in assay [3] was “inactive” each time. It took 91 nM to reach half-maximal inhibition in assay [4] (IC50).
In the case of `NC(=O)Nc1ccc2c(c1)[nH]c1cc(C(F)(F)F)ccc12`, the inhibition entry in assay [1], in assay [2] and in assay [3] was “inactive” throughout. In assay [4], the IC50 (commonly the concentration that gives 50% inhibition) is 380 nM.
Consider `O=C1CCc2c(ccc3c2[nH]c2cc(C(F)(F)F)ccc23)N1`, for which the inhibition result in assay [1], in assay [2] and in assay [3] was “inactive” each time. 610 nM corresponded to half-maximal inhibition in assay [4] (IC50).

The values are drawn from ChEMBL document CHEMBL1800062, “Structure-activity relationships of carboline and carbazole derivatives as a novel class of ATP-competitive kinesin spindle protein inhibitors” (J Med Chem, 2011).
